From ChEMBL document CHEMBL3804806, “Synthesis of (Z)-1-(1,3-diphenyl-1H-pyrazol-4-yl)-3-(phenylamino)prop-2-en-1-one derivatives as potential anticancer and apoptosis inducing agents” (Eur J Med Chem, 2016)
Activity calls are given as the source filed them. The rule behind the calls is not given here.

Experiments:
[1] = tested on: HT-29; assay: Antiproliferative activity against human HT-29 cells after 48 hrs by MTT assay; type: functional, cell-based; conditions: HT-29, 48 h
Summary of the method: (§1)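 Cells seeded at 3,000-5,000/well by doubling time and grown 24 h (37 °C, 5% CO2). HT-29/U87MG kept in DMEM + 10% FBS; A549/PC-3/HaCaT in RPMI-1640 + 10% FBS. Compounds for 48 h, then MTT 4 h, formazan dissolved in DMSO, A570 minus A630. % inhibition vs DMSO-treated cells; IC50 by probit. Three independent experiments in quadruplicate; mean ± SD.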

[2] = Antiproliferative activity against human PC3 cells after 48 hrs by MTT assay; type: functional, cell-based; conditions: PC-3, 48 h; summary of the method: as §1
[3] = Antiproliferative activity against human U87MG cells after 48 hrs by MTT assay; type: functional, cell-based, U-87MG ATCC; conditions: U-87 MG; summary of the method: as §1
[4] = tested on: A549; assay: Antiproliferative activity against human A549 cells after 48 hrs by MTT assay; type: functional, cell-based; conditions: A549, 48 h; summary of the method: as §1
[5] = tested on: HaCaT; assay: Antiproliferative activity against human HaCaT cells after 48 hrs by MTT assay; type: cell-based; summary of the method: as §1
[6] = tested on: A549; assay: Induction of apoptosis in human A549 cells assessed as nuclear fragmentation at antiproliferative IC50 after 24 hrs by Hoechst 33242 staining based confocal microscopic analysis; type: functional, cell-based
Summary of the method: (§2)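 A549 cells (1x10⁶/well) on coverslips exposed 24 h at IC50, then fixed in 4% paraformaldehyde 10 min at 4 °C. Stained with Hoechst 33242 (5 μg/mL) 20 min at room temp. Nuclear morphology examined by confocal microscopy, excitation 350/emission 460 nm, 20X.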

[7] = tested on: A549; assay: Anti-migratory activity in human A549 cells assessed as disruption of actin fibre assembly after 12 hrs by rhodamine phalloidin/Hoechst 33242 staining based confocal microscopic analysis; type: functional, cell-based
Summary of the method: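 A549 cells (1x10⁶/well) grown on coverslips 24 h, then exposed to compounds 12 h. Washed, fixed in 4% paraformaldehyde in PBS, stained with rhodamine-phalloidin (F-actin) and Hoechst 33242 (nuclei), mounted in anti-fade. Examined by confocal microscopy, 20X objective.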

[8] = tested on: A549; assay: Anti-migratory activity in human A549 cells at antiproliferative IC50 after 24 to 48 hrs by wound healing assay; type: functional, cell-based
[9] = tested on: A549; assay: Induction of apoptosis in human A549 cells assessed as intracellular ROS level at antiproliferative IC50 after 24 hrs by DCFDA staining based fluorescence microscopic analysis relative to control; type: functional
[10] = tested on: A549; assay: Cell cycle arrest in human A549 cells assessed as accumulation at G2/M phase at antiproliferative IC50 after 24 hrs by propidium iodide staining based flow cytometry (reference value: 27.2%); type: functional
[11] = Selectivity ratio of IC50 for human HaCaT cells to IC50 for human A549 cells; type: ADME, cell-based; conditions: HaCaT cells versus A549 cells, read-out: Ratio IC50
Summary of the method: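 Ratio built from MTT IC50s: 48 h exposure, absorbance 570 minus 630 nm, inhibition relative to DMSO vehicle, probit-fitted IC50 for HaCaT keratinocytes and A549 cells. Three independent experiments, quadruplicate wells.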

[12] = tested on: A549; assay: Induction of apoptosis in human A549 cells assessed as loss in mitochondrial membrane potential at antiproliferative IC50 after 24 hrs by rhodamine 123 staining based spectrofluorometry relative to control; type: functional
Summary of the method: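 A549 cells plated at 5×10^5 cells/mL, adhered overnight, then 24 h at IC50. Harvested and incubated with rhodamine-123 (10 µg/mL) in PBS 30 min at room temp, washed. Fluorescence read by spectrofluorometer, ex 480/em 530 nm, vs untreated cells. Mean ± SD of three independent experiments, each in triplicate.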

[13] = tested on: A549; assay: Induction of apoptosis in human A549 cells assessed as chromatin condensation at antiproliferative IC50 after 24 hrs by Hoechst 33242 staining based confocal microscopic analysis; type: functional, cell-based; summary of the method: as §2

SMILES	IC50 [1]	IC50 [2]	IC50 [3]	IC50 [4]	IC50 [5]	Activity [6]	Activity [7]	Activity [8]	fold change (FC) [9]	Activity [10]	selectivity ratio [11]	Activity [12]	Activity [13]
O=C(/C=C\Nc1ccc(Cl)cc1)c1cn(-c2ccccc2)nc1-c1ccccc1	3.61 µM	5.2 µM	11.4 µM	14.1 µM	28.4 µM	–	–	–	–	–	–	–	–
COc1cc(-c2nn(-c3ccccc3)cc2C(=O)/C=C\Nc2ccc(C(F)(F)F)cc2)cc(OC)c1OC	> 50 µM	> 50 µM	> 50 µM	> 50 µM	> 50 µM	–	–	–	–	–	–	–	–
COc1ccc(-c2nn(-c3ccccc3)cc2C(=O)/C=C\Nc2ccc(O)cc2)cc1	2.46 µM	1.98 µM	3.73 µM	2.77 µM	34.6 µM	Active	Active	Active	2.1	43.1%	10	43.5%	Active
O=C(/C=C\Nc1ccc(F)cc1)c1cn(-c2ccccc2)nc1-c1ccc(Cl)cc1	> 50 µM	> 50 µM	17.9 µM	> 50 µM	> 50 µM	–	–	–	–	–	–	–	–
O=C(/C=C\Nc1ccc(O)cc1)c1cn(-c2ccccc2)nc1-c1ccc(Cl)cc1	2.5 µM	4.43 µM	1.5 µM	1.91 µM	22.6 µM	Active	Active	Active	2.1	49.2%	10	45.8%	Active
COc1cc(N/C=C\C(=O)c2cn(-c3ccccc3)nc2-c2ccccc2)cc(OC)c1OC	9.8 µM	5.93 µM	2.35 µM	6.34 µM	36.2 µM	–	–	–	–	–	–	–	–
COc1cc(-c2nn(-c3ccccc3)cc2C(=O)/C=C\Nc2ccc(O)cc2)cc(OC)c1OC	2.5 µM	4.6 µM	1.8 µM	3.16 µM	17.6 µM	–	–	–	–	–	–	–	–
O=C(/C=C\Nc1ccc(Cl)cc1)c1cn(-c2ccccc2)nc1-c1ccc(F)cc1	4.6 µM	3.8 µM	8.9 µM	6.7 µM	21.3 µM	–	–	–	–	–	–	–	–
COc1ccc(-c2nn(-c3ccccc3)cc2C(=O)/C=C\Nc2ccc(Cl)cc2)cc1	4.76 µM	3.89 µM	8.86 µM	2.97 µM	20.9 µM	–	–	–	–	–	–	–	–
COc1ccc(N/C=C\C(=O)c2cn(-c3ccccc3)nc2-c2ccc(OC)cc2)cc1	8.76 µM	13.4 µM	> 50 µM	6.78 µM	> 50 µM	–	–	–	–	–	–	–	–
O=C(/C=C\Nc1ccc(O)cc1)c1cn(-c2ccccc2)nc1-c1ccc(F)cc1	1.9 µM	2.6 µM	4.7 µM	1.5 µM	16.3 µM	Active	Active	Active	2.1	41%	10	30%	Active
O=C(/C=C\Nc1ccc(F)cc1)c1cn(-c2ccccc2)nc1-c1ccc(F)cc1	6.5 µM	7.9 µM	18.2 µM	5.78 µM	> 50 µM	–	–	–	–	–	–	–	–
COc1ccc(-c2nn(-c3ccccc3)cc2C(=O)/C=C\Nc2ccc(F)cc2)cc1	7.65 µM	5.73 µM	8.91 µM	3.98 µM	8.91 µM	–	–	–	–	–	–	–	–
COc1ccc(-c2nn(-c3ccccc3)cc2C(=O)/C=C\Nc2ccc(C(F)(F)F)cc2)cc1	9.87 µM	> 50 µM	> 50 µM	> 50 µM	> 50 µM	–	–	–	–	–	–	–	–
COc1ccc(N/C=C\C(=O)c2cn(-c3ccccc3)nc2-c2ccc(F)cc2)cc1	3.2 µM	4.6 µM	2.5 µM	8.9 µM	19.6 µM	–	–	–	–	–	–	–	–
COc1ccc(-c2nn(-c3ccccc3)cc2C(=O)/C=C\Nc2cc(OC)c(OC)c(OC)c2)cc1	14.6 µM	18.9 µM	> 50 µM	11.2 µM	> 50 µM	–	–	–	–	–	–	–	–

SMILES	IC50 [1]	IC50 [2]	IC50 [3]	IC50 [4]	IC50 [5]	Activity [6]	Activity [7]	Activity [8]	fold change (FC) [9]	Activity [10]	selectivity ratio [11]	Activity [12]	Activity [13]
COc1cc(N/C=C\C(=O)c2cn(-c3ccccc3)nc2-c2ccc(F)cc2)cc(OC)c1OC	7.77 µM	4.89 µM	12.6 µM	9.35 µM	32.8 µM	–	–	–	–	–	–	–	–
O=C(/C=C\Nc1ccc(Cl)cc1)c1cn(-c2ccccc2)nc1-c1ccc(Cl)cc1	4.65 µM	3.89 µM	13.1 µM	3.67 µM	23.4 µM	–	–	–	–	–	–	–	–
O=C(/C=C\Nc1ccc(C(F)(F)F)cc1)c1cn(-c2ccccc2)nc1-c1ccc(F)cc1	> 50 µM	> 50 µM	> 50 µM	> 50 µM	> 50 µM	–	–	–	–	–	–	–	–
COc1cc(N/C=C\C(=O)c2cn(-c3ccccc3)nc2-c2cc(OC)c(OC)c(OC)c2)cc(OC)c1OC	8.4 µM	14.1 µM	5.1 µM	7.98 µM	20.9 µM	–	–	–	–	–	–	–	–
COc1cc(-c2nn(-c3ccccc3)cc2C(=O)/C=C\Nc2ccc(Cl)cc2)cc(OC)c1OC	7.68 µM	11.2 µM	3.21 µM	8.67 µM	30.2 µM	–	–	–	–	–	–	–	–
COc1ccc(N/C=C\C(=O)c2cn(-c3ccccc3)nc2-c2ccccc2)cc1	1.56 µM	6.4 µM	> 50 µM	3.25 µM	> 50 µM	–	–	–	–	–	–	–	–
O=C(/C=C\Nc1ccc(C(F)(F)F)cc1)c1cn(-c2ccccc2)nc1-c1ccccc1	> 50 µM	> 50 µM	> 50 µM	> 50 µM	> 50 µM	–	–	–	–	–	–	–	–
O=c1[nH]cc(F)c(=O)[nH]1 [FLUOROURACIL]	2.8 µM	2.76 µM	3.65 µM	3.98 µM	16.1 µM	–	–	–	–	–	–	–	–
COc1cc(N/C=C\C(=O)c2cn(-c3ccccc3)nc2-c2ccc(Cl)cc2)cc(OC)c1OC	12.7 µM	9.98 µM	17.8 µM	5.64 µM	46.6 µM	–	–	–	–	–	–	–	–
O=C(/C=C\Nc1ccc(O)cc1)c1cn(-c2ccccc2)nc1-c1ccccc1	5 µM	3.6 µM	4.29 µM	3.21 µM	44.6 µM	–	–	–	–	–	–	–	–
COc1ccc(N/C=C\C(=O)c2cn(-c3ccccc3)nc2-c2cc(OC)c(OC)c(OC)c2)cc1	5.78 µM	9.6 µM	12.8 µM	4.78 µM	> 50 µM	–	–	–	–	–	–	–	–
COc1ccc(N/C=C\C(=O)c2cn(-c3ccccc3)nc2-c2ccc(Cl)cc2)cc1	8.93 µM	10.7 µM	6.89 µM	6.46 µM	30.8 µM	–	–	–	–	–	–	–	–
COc1cc(-c2nn(-c3ccccc3)cc2C(=O)/C=C\Nc2ccc(F)cc2)cc(OC)c1OC	12.5 µM	7.7 µM	4.78 µM	15.6 µM	25.7 µM	–	–	–	–	–	–	–	–
O=C(/C=C\Nc1ccc(C(F)(F)F)cc1)c1cn(-c2ccccc2)nc1-c1ccc(Cl)cc1	> 50 µM	> 50 µM	> 50 µM	> 50 µM	> 50 µM	–	–	–	–	–	–	–	–
O=C(/C=C\Nc1ccc(F)cc1)c1cn(-c2ccccc2)nc1-c1ccccc1	6.87 µM	7.98 µM	10.2 µM	4.67 µM	34.2 µM	–	–	–	–	–	–	–	–
